PubChem BioAssay AID1885 (Broad Institute, 2009)
The whole screen tested about 300,000 compounds, of which about 4,400 (1.5%) were called active. The list comes from a sample in which actives are over-represented; it also holds similar structures and randomly drawn compounds. Values without a mark were called inactive.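 How the source made its calls: active means mean inhibition across valid replicates above about 55% (limit read from the data); inconclusive means mean below that limit but half or more replicates reach it; inactive means mean below it, under half of replicates reach it.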

Test: inhibitors of intracellular T. cruzi growth, primary screen, luminescence, NIH3T3 host cells (AID 1885);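 further: signal also drops with host cell toxicity which is not excluded here; 0% = plate median of DMSO wells and 100% = zero luminescence signal; higher percent means less beta-gal luminescence so fewer parasites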
Settings: T. cruzi beta-gal in NIH3T3, luminescence, 90 h; stronger effect = higher value; concentration not given here
How it was run: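 System – NIH/3T3 host cells with β-galactosidase reporter T. cruzi · Doses – single 50 nL compound addition per well in DMSO · Reagent – 5000 T. cruzi trypomastigotes/well · Medium – Low-serum DMEM with 2% FBS · Timing – ≥90 h infection period, 3 h prior cell attachment · Evaluation – parasite load inhibition, % · Technique – GalScreen luminescence, 60 min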
In the case of `O=C(Cn1cnc2cc([N+](=O)[O-])ccc2c1=O)NC(=O)NCc1ccccc1`, the inhibition is reported as 62.3% (active). For `CCOC(=O)C1=C(C)Nc2sc(C(=O)c3ccc(Br)cc3)c(N)c2C1c1ccc(C(=O)OC)cc1` (stereo unspecified), the inhibition was 76.1% (active). For `O=C(NC(=S)N1CCCCC1c1cccnc1)c1ccccc1` (stereo unspecified), the inhibition was 46.1%. Compound `CCOc1ccc(S(=O)(=O)Nc2ccc(C(=O)NCCCN3CCCC3=O)cc2)cc1` has an inhibition of 3.32%. In the case of `COc1ccc2nc(N3CCN(C(=O)c4ccc([N+](=O)[O-])o4)CC3)sc2c1`, the inhibition is reported as 60.2% (active). In the case of `CC(=O)c1ccc(S(=O)(=O)N2CCC3(CC2)OCCO3)cc1`, the inhibition is reported as 4.17%. Work on `Cc1ccc(C(=O)NC2CCCC(C)C2C)cc1S(=O)(=O)N1CCCCC1` (stereo unspecified) yielded an inhibition of 19.9%. Work on `CCN(CC)CCN(C(=O)c1cc(Cl)sc1Cl)c1nc2cc3c(cc2s1)OCO3` yielded an inhibition of 33.9%. With `Oc1ccc(/C=N/NC2=NCCCCC2)c(O)c1` the inhibition was -40.4%. For `Cc1ccc(OCCC(=O)OCC(=O)N2c3ccccc3NC(=O)C2(C)C)cc1`, the inhibition was -1.24%. With `COC(=O)c1cc(S(=O)(=O)N2CCN(c3cc(C)ccc3C)CC2)c[nH]1` the inhibition was 0.9%. With `Clc1c(OCCCn2ccnc2)ccc2ccccc12` the inhibition was 61.3% (active). In the case of `Cc1cccc(NC(=O)Nc2cccc(Oc3c(F)c(F)c(F)c(F)c3F)c2)c1`, the inhibition is reported as 68.5% (active). With `COc1ccc(C(=O)NCC(=O)N/N=C/c2ccc([N+](=O)[O-])s2)cc1OC` the inhibition was 64.6% (active). Compound `CC(=O)Nc1cccc(C(=O)OCC(=O)Nc2nnc(-c3ccccc3)o2)c1` has an inhibition of -2%. `O=C1C=C(c2ccc(Cl)cc2)C(=O)N1Nc1ccccc1` showed an inhibition of 44.2%. Work on `COCCCNC(=O)/C=C/c1ccc(OCc2c(F)cccc2Cl)cc1` yielded an inhibition of 19%. Compound `O=C(COC(=O)c1ccc([N+](=O)[O-])cc1Cl)NC(=O)c1ccccc1` has an inhibition of -9.49%. In the case of `O=C(N/N=C/c1sc(N2CCCCC2)nc1-c1cccs1)c1cccnc1`, the inhibition is reported as 65% (active). With `CS(=O)(=O)N1CCN(C(=O)CSc2ccccc2)CC1` the inhibition was -1.63%. With `COc1ccccc1OCCNC(=O)c1cc([N+](=O)[O-])cc([N+](=O)[O-])c1` the inhibition was 72.3% (active). For `CCOC(=O)c1cnc(-c2ccccc2)nc1Oc1ccc(C)cc1`, the inhibition was 7.98%. Compound `O=C(CSc1n[nH]c(=O)n1-c1ccccc1)Nc1ccccc1C(F)(F)F` has an inhibition of -3.4%. `COC(=O)C1(C)NC(c2ccc(F)cc2)C2C(=O)N(c3ccccc3)C(=O)C21` (stereo unspecified) gave an inhibition of -17.7%. `O=C(NCCCn1ccnc1)c1ccccc1F` gave an inhibition of 7.44%. For `CCN(CC(=O)Nc1c(F)cccc1F)C(=O)c1ccc(-c2ccccc2)cc1`, the inhibition was -22.3%. Compound `O=C(Nc1ccc(N2CCCCC2)cc1)c1cc(S(=O)(=O)N2CCOCC2)ccc1F` has an inhibition of 22.8%. With `O=C(N/N=C/c1ccc([N+](=O)[O-])o1)c1cn(-c2ccccc2)nc1-c1ccc(F)cc1` the inhibition was 69.4% (active). For `O=C(C1=C[C@H](C2CC2)C[C@H](OCc2ccc(CO)cc2)O1)N1CCN(Cc2ccccc2)CC1`, the inhibition was 59.7% (active). For `COc1ccccc1NC(=O)CN(c1ccccc1OC)S(=O)(=O)c1ccccc1`, the inhibition was 2.04%. Compound `CCCCCCCCCCOC(=O)Cn1c(COc2ccc(C)cc2)[n+](C)c2ccccc21` has an inhibition of 46.2%. `COc1ccc(CCNC(=O)CN2C(=O)COc3ccc(S(=O)(=O)N4CCCC4)cc32)cc1OC` showed an inhibition of -4.6%. `Cc1ccc(NS(=O)(=O)c2ccc3c(c2)NC(=O)CO3)cc1` gave an inhibition of 5.83%. In the case of `CCC(=O)Nc1ccc(C(=O)Nc2cccc(OC)c2)cc1`, the inhibition is reported as -19%. For `COc1cccc(C(=O)Nc2cc3c(cc2Br)OCCCO3)c1`, the inhibition was 11.1%. In the case of `Cc1ccc(NS(=O)(=O)c2ccc(C)c(NC(=O)COc3ccc4ccccc4c3)c2)c(C)c1`, the inhibition is reported as 30.6%. With `CCCCCCCN=C(C)c1ccccc1O` the inhibition was 2.33%. `O=C(Nc1cc(-c2nc3ncccc3o2)ccc1Cl)c1ccco1` gave an inhibition of -11%. In the case of `O=C(N/N=C/c1ccccn1)c1cccnc1`, the inhibition is reported as 3.75%. For `CCCNC(=O)CCc1c(C)nc2c(c(C)nn2-c2ccccc2)c1C`, the inhibition was 28%. In the case of `O=[N+]([O-])c1cc(S(=O)(=O)Nc2cccc(Cl)c2)ccc1N=Nc1c(O)[nH]c2ccccc12`, the inhibition is reported as 61.7% (active). In the case of `COc1ccc(C2c3[nH]c4ccccc4c3C[C@H]3C(=O)N(CC(C)C)CC(=O)N23)c(OC)c1` (stereo partly specified), the inhibition is reported as 9.19%. Work on `COC(=O)c1cnc(Nc2cc(C)ccc2OC)c2ccccc12` yielded an inhibition of -8.82%. For `O=C(NC(=S)Nc1ccccc1C(=O)O)c1ccc(-c2ccc(Br)cc2)o1`, the inhibition was 61.6% (active). With `CSc1nccc(NC(=O)c2ccc(C(C)(C)C)cc2)n1` the inhibition was -6.33%. `CCOC(=O)CC1C(=O)NCCN1c1nc2c(C)cccn2c(=O)c1/C=C1\SC(=S)N(C(C)CC)C1=O` (stereo unspecified) showed an inhibition of 25.7%. With `Cc1cc(C(=O)N/N=C/c2ccc(N3CCOCC3)cc2)c(C)o1` the inhibition was 0.447%. With `CCCCCOc1ccc(CSC2=NCCN2)cc1[N+](=O)[O-]` the inhibition was 59.6% (active). Work on `COCCn1nnnc1C(c1cc2ccc(OC)cc2[nH]c1=O)N1CCc2ccccc2C1` (stereo unspecified) yielded an inhibition of -9.17%. For `COc1cccc(NC(=S)N(CCc2c(C)[nH]c3ccccc23)Cc2ccco2)c1`, the inhibition was 18.1%. `Cc1ccc(S(=O)(=O)NCCC(=O)NC2CCN(Cc3ccccc3)CC2)cc1` gave an inhibition of 38%. `CCSc1nc2sc3c(c2c(=O)n1-c1ccc(C)cc1)CCN(C)C3` showed an inhibition of 21.6%. `CCCc1cc(=O)[nH]c(SCC(=O)c2c(N)n(CC(C)C)c(=O)n(C)c2=O)n1` showed an inhibition of -8.24%. Compound `Cc1cc(/C=N/NC(=O)c2cccnc2)c(C)n1CC(C)C` has an inhibition of -5.46%. Work on `COc1ccc(F)cc1S(=O)(=O)NCC(c1ccc2c(c1)OCO2)N1CCN(C)CC1` (stereo unspecified) yielded an inhibition of -3.53%. For `CCc1nc(NCCO)c(C#N)c2c1CCCC2`, the inhibition was -15%. Work on `CCN(Cc1ccccc1)S(=O)(=O)c1cc2c3c(c1)CCN3C(=O)CC2` yielded an inhibition of -1.06%. Work on `Cc1c(C(=O)N2CCCC2)c(S(=O)(=O)NCC(C)c2ccccc2)c(C)n1C` (stereo unspecified) yielded an inhibition of -5.32%. In the case of `Cc1nn(C)c(C)c1CN(C(=O)CCc1nnc(Cc2c[nH]c3ccccc23)o1)C(C)C`, the inhibition is reported as 9.23%. In the case of `Brc1ccc(-c2csc(N/N=C/c3cccnc3)n2)cc1`, the inhibition is reported as 69.8% (active). In the case of `Cc1cccc(-n2ncc(Cl)c(Cl)c2=O)c1`, the inhibition is reported as 65.8% (active). `CN1CCN(/N=C/c2ccc(C#N)cc2)CC1` showed an inhibition of 48.6%. Compound `Cc1cc(OCCCCOc2ccc(C#N)cc2)ccc1[N+](=O)[O-]` has an inhibition of 19.5%. With `O=C(CSc1nnnn1-c1ccc(O)cc1)N1N=C(c2ccc3ccccc3c2)CC1c1ccccc1` (stereo unspecified) the inhibition was 71.2% (active). With `COc1ccccc1OCCn1c(SCC(N)=O)nc2ccccc21` the inhibition was -6.95%. Work on `CC1CN(S(=O)(=O)c2ccc(C(=O)NN3CCN(C)CC3)cc2)CC(C)O1` (stereo unspecified) yielded an inhibition of 6.61%. For `O=C(NCCCN1CCOCC1)c1ccc(N2CCCC2)c([N+](=O)[O-])c1`, the inhibition was 8.18%. `Cc1cc(C(=O)NC2CCN(Cc3ccccc3)CC2)n[nH]1` gave an inhibition of 14.6%. For `COc1ccc(C(=O)NC(=S)N2CCCCC2c2cccnc2)cc1OC` (stereo unspecified), the inhibition was 57.2% (active). Work on `Cn1c(CCc2ccccc2)nnc1SCC(N)=O` yielded an inhibition of -8.67%. With `O=C(COC(=O)c1c2c(nc3ccccc13)/C(=C\c1cccs1)CCC2)Nc1ccccc1Cl` the inhibition was 54.9% (active). With `CCN(C(=O)COC(=O)C1CCN(S(=O)(=O)c2ccc(C)c(C)c2)CC1)C1CCS(=O)(=O)C1` (stereo unspecified) the inhibition was -2.19%. With `CCn1c2c(c3ccc(OC)cc31)CCCC2=O` the inhibition was -5.03%. In the case of `Cc1nnc(N/N=C/C2CC=CCC2)[nH]c1=O` (stereo unspecified), the inhibition is reported as 0.195%. In the case of `Cc1ccn(C(CC(=O)c2ccc(Br)cc2)C(=O)O)n1` (stereo unspecified), the inhibition is reported as -6.81%. With `COc1cc(/C=N/NC(=O)CNC(=O)c2ccncc2)ccc1OC(C)=O` the inhibition was -4.41%. For `COc1ccc(C2CC(=O)Oc3ccc(C(C)(C)C)cc32)cc1` (stereo unspecified), the inhibition was -9.82%. With `CCOC(=O)C1(CCOC)CCN(Cc2cc3ccccc3s2)CC1` the inhibition was 6.96%. `O=C(NNC(=O)c1cc(-c2ccccc2Cl)nc2ccccc12)c1csc(N2CCOCC2)n1` gave an inhibition of -2.25%. `COc1ccc(-c2cc(C(=O)N3CCN(Cc4ccc5c(c4)OCO5)CC3)on2)cc1OC` gave an inhibition of -12.7%. With `O=C(COc1ccc2ccc(=O)oc2c1)NCC(O)c1ccccc1` (stereo unspecified) the inhibition was -12.4%. With `CCCCCCCNC(=O)C1(CC2CC(c3cccc(Br)c3)=NO2)CCN(C(=O)c2cc(OCC)c(OCC)c(OCC)c2)CC1` (stereo unspecified) the inhibition was 28.4%. With `CN1CCN(c2ccc(NC(=O)c3ccccc3)cc2)CC1` the inhibition was -2.93%. Compound `COc1ccc(Cl)cc1NS(=O)(=O)c1cccc(C(=O)NC2CCC(O)CC2)c1` (stereo unspecified) has an inhibition of 3.45%. `O=C(CSc1ccc(-c2ccc(-n3cccn3)cc2)nn1)Nc1ccc([N+](=O)[O-])cc1` gave an inhibition of -0.835%. In the case of `Cc1ccc(Nc2c3c(nc4ccccc24)CCC3)cc1`, the inhibition is reported as 39.2%.
